Data on twelve compounds can be found in ChEMBL document CHEMBL1152281, “2-Alkylamino- and alkoxy-substituted 2-amino-1,3,4-oxadiazoles-O-Alkyl benzohydroxamate esters replacements retain the desired inhibition and selectivity against MEK (MAP ERK kinase)” (Bioorg Med Chem Lett, 2008).

As a reminder, the half-life is the time needed for the level to fall by half in the phase considered. In general, solubility refers to the concentration that dissolves in the medium under given conditions. Low values mean a poorly soluble substance, high ones a readily soluble substance.

A short description of data set [1]: Metabolic stability in human liver microsomes assessed as half life. For orientation: Microsomes from liver hold many membrane-bound enzymes, among them those of drug oxidation.
The nature of data set [2]: Solubility in sodium phosphate buffer at pH 6.5 by HPLC.
The test system of data set [3] is Colon 26. As to the kind of experiment: Antitumor activity against mouse Colon 26 cells implanted in mouse at 50 mg/kg, po administered BID on day 9 to day 15. Type of data set: functional.
Data set [4] concerns Colon 26. As to the kind of experiment: Antitumor activity against mouse Colon 26 cells implanted in mouse assessed as <62 mg decrease in tumor mass at 150 mg/kg, po administered BID on day 9 to day 15. Further details: dose 150 mg/kg. Type of data set: functional, organism-based.
In data set [5] the test system is Colon 26. Kind of data set: Antitumor activity against mouse Colon 26 cells implanted in mouse assessed as <62 mg decrease in tumor mass at 100 mg/kg, po administered on day 9 to day 15. Type of data set: functional, organism-based. Also noted: dose 100 mg/kg.
Data set [6] concerns Colon 26. Kind of data set: Antitumor activity against mouse Colon 26 cells implanted in mouse at 200 mg/kg, po administered on day 9 to day 15. The format is functional.
Data set [7] has as its system Colon 26. As to the kind of experiment: Antitumor activity against mouse Colon 26 cells implanted in mouse at 100 mg/kg, po administered on day 9 to day 15. Type of data set: functional.
The subject of data set [8] is Mus musculus. As to the kind of experiment: Toxicity in mouse Colon 26 cells implanted mouse assessed as increase in body weight at 100 mg/kg, po administered on day 9 to day 15. The following applies: in vivo. The format is organism-based. Also noted: dose 100 mg/kg, route oral. An outline of the steps: (§1)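 Mice bearing subcutaneous Colon 26 tumours were gavaged daily or BID on days 9–15 (3 per group). Toxicity was taken as maximum treatment-related weight loss, expressed as percent of mean group weight at initial treatment, with the day of maximum loss recorded; a net weight gain is noted as "+". Vehicle was 5% EtOH + 5% Tween 80 in saline.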

Data set [9] has as its system Colon 26. As to the kind of experiment: Antitumor activity against mouse Colon 26 cells implanted in mouse at 150 mg/kg, po administered BID on day 9 to day 15. The format is functional.
Data set [10] relates to Colon 26. As to the kind of experiment: Antitumor activity against mouse Colon 26 cells implanted in mouse at 100 mg/kg, po administered BID on day 9 to day 15. Type of data set: functional.
In data set [11] the test system is Colon 26. Kind of data set: Antitumor activity against mouse Colon 26 cells implanted in mouse at 300 mg/kg, po administered on day 9 to day 15. Type of data set: functional.
The test system of data set [12] is Colon 26. As to the kind of experiment: Antitumor activity against mouse Colon 26 cells implanted in mouse assessed as 50% decrease in tumor mass at 50 mg/kg, po administered BID on day 9 to day 15. Type of data set: functional, organism-based. Also noted: dose 50 mg/kg.
Data set [13] deals with Colon 26. As to the kind of experiment: Antitumor activity against mouse Colon 26 cells implanted in mouse assessed as <62 mg decrease in tumor mass at 300 mg/kg, po administered on day 9 to day 15. Type of data set: functional, organism-based. Further details: dose 300 mg/kg.
Data set [14] concerns Colon 26. As to the kind of experiment: Antitumor activity against mouse Colon 26 cells implanted in mouse assessed as <62 mg decrease in tumor mass at 100 mg/kg, po administered BID on day 9 to day 15. The format is functional, organism-based. Also noted: dose 100 mg/kg.
The subject of data set [15] is Mus musculus. Kind of data set: Ex vivo inhibition of MEK in mouse Colon 26 cells implanted mouse assessed as suppression of ERK-phosphorylation at 100 mg/kg, po after 10 hrs by Western blot. Type of data set: functional, organism-based. Also noted: dose 100 mg/kg. An outline of the steps:
(§2)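 Mice bearing subcutaneous colon 26 tumours received a single oral dose. At each time point tumours were excised, and p-ERK levels were measured by Western blot against vehicle-treated controls.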
On the technique in general: In western blotting, separated proteins are transferred to a membrane and probed.

Data set [16] relates to Mus musculus. As to the kind of experiment: Toxicity in mouse Colon 26 cells implanted mouse assessed as increase in body weight at 100 mg/kg, po administered BID on day 9 to day 15. Type of data set: organism-based. Further details: dose 100 mg/kg, route oral. The following applies: in vivo. The gist of the method:
as §1

The test system of data set [17] is Mus musculus. As to the kind of experiment: Ex vivo inhibition of MEK in mouse Colon 26 cells implanted mouse assessed as suppression of ERK-phosphorylation at 12.5 mg/kg, po after 10 hrs by Western blot. The format is functional, organism-based. Further details: dose 12.5 mg/kg. An outline of the steps: as §2
For data set [18], the system named is Mus musculus. Kind of data set: Toxicity in mouse Colon 26 cells implanted mouse assessed as increase in body weight at 50 mg/kg, po administered BID on day 9 to day 15. The format is organism-based. Further details: dose 50 mg/kg, route oral. The following applies: in vivo. An outline of the steps: as §1
Data set [19] concerns Mus musculus. As to the kind of experiment: Toxicity in mouse Colon 26 cells implanted mouse assessed as body weight loss at 150 mg/kg, po administered BID on day 9 to day 15. The following applies: in vivo. Also noted: dose 150 mg/kg, route oral. The format is organism-based. An outline of the steps: as §1
For data set [20], the system named is Mus musculus. Kind of data set: Toxicity in mouse Colon 26 cells implanted mouse assessed as body weight loss at 200 mg/kg, po administered on day 9 to day 15. Type of data set: organism-based. The following applies: in vivo. Also noted: dose 200 mg/kg, route oral. The gist of the method: as §1
Data set [21] concerns Colon 26. As to the kind of experiment: Antitumor activity against mouse Colon 26 cells implanted in mouse assessed as <62 mg decrease in tumor mass at 50 mg/kg, po administered BID on day 9 to day 15. The format is functional, organism-based. Further details: dose 50 mg/kg.
Data set [22] concerns Mus musculus. As to the kind of experiment: Toxicity in mouse Colon 26 cells implanted mouse assessed as body weight loss at 300 mg/kg, po administered on day 9 to day 15. The following applies: in vivo. The format is organism-based. Also noted: dose 300 mg/kg, route oral. An outline of the steps: as §1
Data set [23] has as its system Colon 26. Kind of data set: Antitumor activity against mouse Colon 26 cells implanted in mouse assessed as 50% decrease in tumor mass at 100 mg/kg, po administered BID on day 9 to day 15. Also noted: dose 100 mg/kg. The format is functional, organism-based.
For data set [24], the system named is Mus musculus. Kind of data set: Toxicity in mouse Colon 26 cells implanted mouse assessed as body weight loss at 100 mg/kg, po administered BID on day 9 to day 15. The format is organism-based. Also noted: dose 100 mg/kg, route oral. To be noted: in vivo. The gist of the method:
as §1

≈ marks a conversion by molar mass, not a printed value. Calls of active or inactive are those of the source.

For `OCCNc1nnc(-c2ccc(F)c(F)c2Nc2ccc(I)cc2F)o1`, the half-life in data set [1] worked out at 40 min. For the same compound, the solubility in data set [2] was < 3 µg/mL.

As to `COCCCNc1nnc(-c2ccc(F)c(F)c2Nc2ccc(I)cc2F)o1`, the half-life in data set [1] was 35 min. Besides, the solubility in data set [2] was < 3 µg/mL.

As to `OCCCNc1nnc(-c2ccc(F)c(F)c2Nc2ccc(I)cc2F)o1`, in data set [1], the half-life turned out to be 40 min. For the same compound, the solubility in data set [2] was < 3 µg/mL.

Take `OCCCCNc1nnc(-c2ccc(F)c(F)c2Nc2ccc(I)cc2F)o1`: the half-life in data set [1] was found to be 40 min. The solubility in data set [2] was < 3 µg/mL.

`Fc1cc(I)ccc1Nc1c(-c2nnc(NCCCN3CCOCC3)o2)ccc(F)c1F`: the half-life in data set [1] turned out to be 40 min. For the same compound, the solubility in [2] is < 3 µg/mL.

As to `OCCCCCNc1nnc(-c2ccc(F)c(F)c2Nc2ccc(I)cc2F)o1`, the half-life in data set [1] was 40 min. Also, the solubility in [2] is < 3 µg/mL.

`Nc1nnc(-c2ccc(F)c(F)c2Nc2ccc(I)cc2F)o1`: the solubility in [2] was < 3 µg/mL.

As to `CNCCNc1nnc(-c2ccc(F)c(F)c2Nc2ccc(I)cc2F)o1`, the LCK in [3] was 0.1; in data set [6], 0.3; in [7], 0; in data set [9], 0.4; in data set [10], 0.2; in data set [11], 0.3. Moreover, the result in data set [4], in data set [13], in data set [14], in [15] and in data set [17] was Active. In addition, in [1], the half-life amounted to 40 min. Moreover, the result in data set [5], in data set [12] and in data set [21] was inactive. Moreover, the Activity result in [8] is recorded as “Toxic”; in data set [16], “Toxic”; in [18], “Toxic”; in [19], 4%; in data set [20], 0.1%; in [22] it was 4.5%. Also, the concentration in solution in data set [2] (solubility) came to 6.7 µg/mL (≈ 13.7 µM).

With `O=C(NOCC1CC1)c1ccc(F)c(F)c1Nc1ccc(I)cc1Cl` [CI-1040], the half-life in [1] stood at 8 min. Besides, the outcome in data set [23] and in data set [14] was inactive. In data set [24], the Activity came out at 4.8%. The compound also came in with an LCK in [10] of 0.1.

Turning to `NCCNc1nnc(-c2ccc(F)c(F)c2Nc2ccc(I)cc2F)o1`, the half-life in [1] was 40 min. The solubility in [2] is < 3 µg/mL.

As to `CCN(CC)CCCNc1nnc(-c2ccc(F)c(F)c2Nc2ccc(I)cc2F)o1`, the half-life in data set [1] is 40 min. For the same compound, in data set [2], the solubility was < 3 µg/mL.

Regarding `NCCCNc1nnc(-c2ccc(F)c(F)c2Nc2ccc(I)cc2F)o1`, in [1], the half-life was determined as 40 min. Moreover, in [2], the solubility was 5.4 µg/mL (≈ 11 µM).
